# Bioassay records deposited in PubChem BioAssay by several laboratories.
# SKKanGAS inh – inhibitors of SKKanGAS S. pyogenes growth in kanamycin (SK-promoter or general growth effect); 1.3% of 300,000 active; BacTiter-Glo, 6 h; inhibition, % at 7.5 µM; AID 1662;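 active = mean replicate score, as percent of positive control median, at least 50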;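 also: strain carries kanamycin resistance gene driven by streptokinase promoter and grows in 40 µg/ml kanamycin; loss of luminescence reflects streptokinase promoter inhibition or plain growth inhibition; 0% = median of DMSO wells and 100% = positive control at its reference dose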
# T cruzi repl – blocks replication of Trypanosoma cruzi | T. cruzi beta-gal in NIH3T3, luminescence, 90 h | inhibition, % (no concentration beside the values) | 1.4% of 300,000 active;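 active = mean inhibition across valid replicates above about 55%, limit read from the data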;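 also: signal also drops with host cell toxicity which is not excluded here; 0% = plate median of DMSO wells and 100% = zero luminescence signal; higher percent means less beta-gal luminescence so fewer parasites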
#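 System: NIH/3T3 fibroblasts plus reporter T. cruzi. Medium: DMEM plus 2% FBS. Probe or stimulus: 5000 reporter trypomastigotes per well. Compound: single 50 nL compound addition per well in DMSO. Incubation: co-culture of at least 90 h after 3 h attachment. Detection: GalScreen β-gal luminescence, detergent lysis, 60 min. Evaluation: parasite load inhibition, %.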
# Lmaj promast – reduces viability of Leishmania major promastigotes | resazurin fluorescence viability | inhibition, % at 10 µM | 9% of 200,000 active | AID 1063; in the data active = inhibition above about 50%;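 also: promastigotes grown with compound for 44 hours at 28 °C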
# Beta cell apopt – beta cell apoptosis inhibition; protection from apoptosis, % (test concentration not listed); 0.8% of 300,000 active; INS-1E cytokine-induced death, ATP luminescence, 48 h; percent of positive-control rescue, neutral wells zero; AID 435005;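 active = Every replicate reaches about 75%, or at least half do and their mean reaches it too, limit read from the data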;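 also: 0% = cytokine-treated negative control wells and 100% = positive control rescue; higher means more ATP so stronger rescue from cytokine killing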
# Mdm2-MdmX inh – human Mdm2/MdmX binding inhibition; inhibition, % at 8 µM; SaOS-2 split-luciferase Mdm2/MdmX complementation, luminescence; 3% of 330,000 active;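 active = inhibition of at least 50% at 8 µM in the primary screen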
# CSC inhib – cancer stem cell inhibition; cancer stem cell-like cells viability, luminescence; inhibition, % at 7.5 µM; 1.1% of 300,000 active; in the data active = inhibition above about 75%; tested in HMLE shEcad cells
# Active calls of the source: *; x = no result given. Compounds with a hit are over-represented: about 9.4% of the library has one in this group of screens.
SMILES,SKKanGAS inh,T cruzi repl,Lmaj promast,Beta cell apopt,Mdm2-MdmX inh,CSC inhib
COc1cc(OC)cc(C(=O)NC(=S)NNC(=O)Cc2cccs2)c1,70*,-24,-3,-9,36,8
c1ccc(-c2nc(NCC3CCCO3)c3ccccc3n2)nc1 (stereo unspecified),14,27,100*,115*,13,-6
O=C(Nc1ccc(N2CCOCC2)c(Cl)c1)c1cccnc1,-2,1,-4,x,9,-10
COc1ccc(S(=O)(=O)NCc2ccccn2)cc1OC,1,-8,x,-2,-2,-11
CCCCCCSc1cc(-c2nc3cc(C)ccn3c2NCCCC)ccc1OC,47,33,x,8,16,77*
COCCN(C(=O)CSc1nc2ccccc2c(=O)n1CCOC)c1c(N)n(Cc2ccccc2)c(=O)[nH]c1=O,-9,-3,1,-3,11,-6
Cc1ccc(N(CC(=O)Nc2ccc(-c3nc4ccc(C)cc4s3)cc2)S(C)(=O)=O)cc1,2,7,-4,0,-73,8
CCOC(=O)c1ccc(NC(=O)CCOc2ccccc2)cc1,1,-5,84*,-5,-8,1
NCCOc1ccccc1OCCN,11,-20,-4,0,19,3
CCc1ccc(N2CC(C(=O)Nc3cc(C)on3)CC2=O)cc1 (stereo unspecified),-1,-8,-4,-2,5,-8
CCOc1ccc(C2C(C(=O)c3ccco3)=C(O)C(=O)N2CCCn2ccnc2)cc1OC (stereo unspecified),-8,-18,x,x,13,-10
COc1ccc(C2CC(=O)N(CCCN(C)CCc3ccc(OC)c(OC)c3)C2)cc1 (stereo unspecified),-7,64*,3,-12,24,-21
CN1CCN(Cc2cc(=O)oc3cc4c(cc23)CCC4)CC1,-6,30,65*,0,8,8
COc1cc(CNCc2cccnc2)ccc1OCC(=O)NC1CCCCC1,-13,18,86*,-7,31,-17
C=CCOc1ccc2c(c1)c(=O)cc(C(=O)O)n2CC,1,-12,x,-7,11,-9
O=C(Nc1cccc([N+](=O)[O-])c1)C12CC3CC(C1)CC(n1cnc([N+](=O)[O-])n1)(C3)C2,11,64*,76*,-11,19,-7
O=C(NCc1ccc(Cl)cc1)c1cccnc1,-1,-8,-3,20,2,-9
Cn1c(COc2ccc(Cl)cc2Cl)nnc1SCC(=O)NCC1CCCO1 (stereo unspecified),-9,-4,x,-2,0,-2
CC1(C)Cc2ccccc2-c2nnc(-c3ccccc3)n21,5,-15,5,-4,-6,-16
CCN1CCN(Cc2cc(=O)oc3cc4c(cc23)CCC4)CC1,1,31,8,-1,10,-1
CC(NC(=O)c1ccc(F)cc1)c1ccc(F)cc1 (stereo unspecified),-2,-13,56*,-7,-1,x
O=C1NC2(CCN(Cc3ccccc3)CC2)Oc2ccccc21,-3,18,6,3,15,x
CNC[C@H]1Oc2c(NS(=O)(=O)c3cccs3)cccc2C(=O)N([C@H](C)CO)C[C@@H]1C,x,x,x,-2,11,-10
Cc1ccc(N(C(=O)CCl)C(C(=O)NC2CCCCC2)c2cccnc2)cc1C (stereo unspecified),-3,25,100*,1,x,88*
Fc1ccc(NC(=S)Nc2cccc3cnccc23)cc1,5,-9,8,0,-2,36
SMILES,SKKanGAS inh,T cruzi repl,Lmaj promast,Beta cell apopt,Mdm2-MdmX inh,CSC inhib
COc1ccc(NC(=O)COC(=O)CCC2CCCCC2)cc1,x,x,x,-4,21,-11
Cc1cc(C)c(C(=O)COC(=O)CCNS(=O)(=O)c2c(Cl)cccc2Cl)cc1C,-1,-2,74*,4,-4,0
CC(C)(C)C(=O)c1sc2nc(-c3cccs3)cc(C(F)(F)F)c2c1N,4,-28,54*,-3,-4,5
CSc1nc(Cl)c(Cc2ccc(OC(C)C)cc2)c(N2CCOCC2)n1,2,22,4,5,21,-7
COc1ccc(CC2(CO)CCN(Cc3ccc4c(c3)CCO4)CC2)cc1,1,16,79*,-3,-5,9
COc1cc(CN2CC(=O)N(c3ccc(C)cc3)C2=S)cc(OC)c1OC,-10,-32,82*,7,30,-6
CCN(CC)CCOC(=O)c1cc(Cl)c(N)cc1OC,x,x,x,-1,12,2
COc1ccc(NC(=O)N(C)C[C@@H]2Oc3ccc(NC(=O)NC(C)C)cc3CC(=O)N([C@H](C)CO)C[C@@H]2C)cc1,x,x,x,-9,15,x
CCOc1ccc(N/C(C)=C/C(=O)c2ccc(C)o2)cc1,-1,60*,-4,1,-15,-5
NC(=O)C1CCN(C(c2ccccc2)c2nnnn2C2CCCC2)CC1 (stereo unspecified),-8,-8,-2,-2,4,4
CC(O)CC(C(=O)NNc1ccccc1)C(=O)NNc1ccccc1 (stereo unspecified),1,1,63*,x,-24,92*
Cn1c(N)c(N2CCN(c3ccccc3)CC2)c(=O)[nH]c1=O,-7,-18,-7,x,-5,-2
Cc1ccc2cc(CN(Cc3ccc4c(c3)OCO4)Cc3nnnn3Cc3ccco3)c(=O)[nH]c2c1,1,29,77*,0,35,4
Cc1cc(C(=O)CSc2nc(N)cc(N)n2)c(C)n1-c1cccc(C(F)(F)F)c1,10,12,82*,-2,21,-6
COc1ccc(C2=NOC(C(=O)Nc3cccnc3)C2)cc1OC (stereo unspecified),-4,-11,x,6,1,-7
CCN(CC)c1ccc(/C=N/N2CCN(c3ccccn3)CC2)cc1,-4,-11,x,-11,9,-6
CN(CC(=O)Nc1nc2ccccc2s1)S(=O)(=O)c1ccc(Cl)cc1,29,8,88*,1,6,3
CC(Sc1nc2cc([N+](=O)[O-])ccc2n1-c1cccc(C(F)(F)F)c1)C(=O)NC(N)=O (stereo unspecified),51*,17,3,3,45,1
O=C(O/N=C1\CCCCC1c1ccc([N+](=O)[O-])cc1[N+](=O)[O-])c1c(F)cccc1F (stereo unspecified),0,2,62*,-20,13,41
C/C(N)=C(/C#N)C(=O)CSc1nnc(Nc2cccc(C)c2)s1,-8,-3,76*,x,-133,-1
CCOC(=O)c1ccccc1NC(=O)COC(=O)CCNS(=O)(=O)c1ccccc1,-6,-11,x,-6,2,-10
CCc1noc(C)c1C(=O)N(C)CC(=O)Nc1ccc(Br)cc1C,-4,11,x,x,-17,4
Cc1cc(C(=O)Nc2c(C)nn(Cc3ccc(Cl)cc3)c2C)no1,-8,-7,-4,0,-6,-2
CC1CC(C)CN(CCCNC(=O)c2csc3c2CCCC3)C1 (stereo unspecified),2,0,93*,1,8,21
Cc1ccc(Nc2c(-c3ccccc3O)nc3cnccn23)cc1,9,18,79*,5,45,-7
O=C(c1ccc2[nH]c3c(c2c1)CCCC3)N1CCN(c2ccc(F)cc2)CC1,19,10,60*,-12,12,10
